ChEMBL document CHEMBL1121582, “Structure-activity relationship of diphenylthiourea antivirals” (1980)

What was measured:
Assay type in all cases: functional
Poliovirus 1 [1] = assay: Antiviral activity was evaluated in vitro against human poliovirus as inhibition zone in agar-diffusion plaque-inhibition test
Method in brief: (§1)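 FL cell monolayers were infected with virus (adsorption 60 min at 20 °C) at a dose giving semiconfluent plaques in 24-48 h at 37 °C. Cells were overlaid with 1% agar in Eagle medium with 10% heated calf serum. 0.1 mL of compound, usually a 2-4% solution, went into 6 mm glass cylinders set in the agar. A second overlay held 0.02% neutral red. Plaque-inhibition and cytotoxicity zone diameters (mm) were read using 3-5 cylinders in at least two dishes. Grading: -, ≤5 mm; ±, 6-10; +, 11-20; ++, ≥20.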

[2] = Antiviral activity was evaluated in vitro against human ECHO virus as toxicity zone in agar-diffusion plaque-inhibition test; method in brief: as §1
Poliovirus 1 [3] = assay: Antiviral activity was evaluated in vitro against human poliovirus as toxicity zone in agar-diffusion plaque-inhibition test; method in brief: as §1
[4] = Antiviral activity was evaluated in vitro against human Coxsackie virus as toxicity zone in agar-diffusion plaque-inhibition test; method in brief: as §1
cells [5] = settings: Homo sapiens
[6] = Antiviral activity was evaluated in vitro against human ECHO virus as antiviral affect in agar-diffusion plaque-inhibition test (- => inhibition, diameter < = 5 mm)
Method in brief: (§2)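 FL cell monolayers in 90 mm dishes infected with virus dose giving semiconfluent plaques (adsorption 60 min, 20 °C), then 1% agar overlay in Eagle MM with 10% heated calf serum. Compound, 0.1 mL of usually 2-4% ethanol solution, was placed in 6 mm glass cylinders set in the agar. Concentrations were preliminarily checked as well-tolerated by the cells. Incubation was 24-48 h at 37 °C, followed by a second overlay of 1.5% agar with 0.02% neutral red. Read-out was the diameter of the plaque-inhibition zone and the cytotoxicity zone, using 3-5 cylinders per compound in ≥2 dishes. Scoring: - Δϕ ≤5 mm; ± 6-10; + 11-20; ++ ≥20 mm.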

Homo sapiens [7] = species: Homo sapiens; assay: Antiviral activity was evaluated in vitro against human Coxsackie virus as antiviral affect in agar-diffusion plaque-inhibition test (- =>inhibition, diameter < = 5 mm); method in brief: as §2
[8] = Antiviral activity was evaluated in vitro against human poliovirus as antiviral affect in agar-diffusion plaque-inhibition test (- => inhibition, diameter < = 5 mm); method in brief: as §1
[9] = Antiviral activity was evaluated in vitro against human poliovirus as antiviral affect in agar-diffusion plaque-inhibition test - => inhibition diameter < = 5 mm; method in brief: as §1
Homo sapiens [10] = species: Homo sapiens; assay: Antiviral activity was evaluated in vitro against human Coxsackie virus as antiviral affect in agar-diffusion plaque-inhibition test (- => inhibition, diameter < = 5 mm); method in brief: as §2
Homo sapiens [11] = species: Homo sapiens; assay: Antiviral activity was evaluated in vitro against human Coxsackie virus as antiviral affect in agar-diffusion plaque-inhibition test (+/- => inhibition, diameter 6-10 mm); method in brief: as §1
Homo sapiens [12] = species: Homo sapiens; assay: Antiviral activity was evaluated in vitro against human ECHO virus as antiviral affect in agar-diffusion plaque-inhibition test (+ => inhibition diameter = 11-20 mm); method in brief: as §1
Homo sapiens [13] = species: Homo sapiens; assay: Antiviral activity was evaluated in vitro against human ECHO virus as antiviral affect in agar-diffusion plaque-inhibition test (- => inhibition diameter < = 5 mm); method in brief: as §2
Homo sapiens [14] = species: Homo sapiens; assay: Antiviral activity was evaluated in vitro against human Coxsackie virus as antiviral affect in agar-diffusion plaque-inhibition test (- => inhibition diameter < = 5 mm); method in brief: as §2
Homo sapiens [15] = species: Homo sapiens; assay: Antiviral activity was evaluated in vitro against human poliovirus as antiviral affect in agar-diffusion plaque-inhibition test (- => inhibition diameter < = 5 mm); method in brief: as §1
Homo sapiens [16] = species: Homo sapiens; assay: Antiviral activity was evaluated in vitro against human ECHO virus as antiviral affect in agar-diffusion plaque-inhibition test(- => inhibition, diameter < = 5 mm); method in brief: as §1
Homo sapiens [17] = species: Homo sapiens; assay: Antiviral activity was evaluated in vitro against human Coxsackie virus as antiviral affect in agar-diffusion plaque-inhibition test(- => inhibition, diameter < = 5 mm); method in brief: as §1
cells [18] = settings: Homo sapiens; remark: listed apart in the source
Homo sapiens [19] = species: Homo sapiens; assay: Antiviral activity was evaluated in vitro against human poliovirus as antiviral affect in agar-diffusion plaque-inhibition test (+/- => inhibition, diameter = 6-10 mm); method in brief: as §1
Homo sapiens [20] = species: Homo sapiens; assay: Antiviral activity was evaluated in vitro against human poliovirus as antiviral affect in agar-diffusion plaque-inhibition test(- => inhibition, diameter < = 5 mm); method in brief: as §1
Homo sapiens [21] = species: Homo sapiens; assay: Antiviral activity was evaluated in vitro against human ECHO virus as antiviral affect in agar-diffusion plaque-inhibition test (+/- =>inhibition, diameter 6-10 mm); method in brief: as §1
cells [22] = settings: Homo sapiens; remark: listed apart in the source

Nc1cccc(N/C(S)=N/c2ccccc2)c1
Inhibition zone (Poliovirus 1 [1]): 28.3 mm | Toxicity zone [2]: 20 mm | Toxicity zone (Poliovirus 1 [3]): 18 mm | Toxicity zone [4]: 16.7 mm | inhibition at 200 µM (cells [5]): 100%

Oc1ccccc1/N=C(/S)Nc1ccccc1
Antiviral effect [6]: Not toxic | Antiviral effect (Homo sapiens [7]): Not toxic | Antiviral effect [8]: Not toxic

NC(N)=S [THIOUREA]
Inhibition zone (Poliovirus 1 [1]): 26 mm | Toxicity zone (Poliovirus 1 [3]): 22 mm | Antiviral effect [9]: Not toxic

Nc1cccc(O)c1 [3-AMINOPHENOL]
Inhibition zone (Poliovirus 1 [1]): 0 mm | Toxicity zone (Poliovirus 1 [3]): 0 mm | Antiviral effect [9]: Not toxic

O=C(O)c1ccccc1/N=C(/S)Nc1ccccc1
Antiviral effect (Homo sapiens [10]): Not toxic

Nc1ccccc1/N=C(\S)Nc1ccccc1N
Inhibition zone (Poliovirus 1 [1]): 53.7 mm | Toxicity zone [2]: 43.5 mm | Toxicity zone (Poliovirus 1 [3]): 39.4 mm | Toxicity zone [4]: 34 mm | Antiviral effect (Homo sapiens [11]): +/- | Antiviral effect (Homo sapiens [12]): Not toxic

Nc1cccc(NC(=O)Nc2ccccc2)c1
Inhibition zone (Poliovirus 1 [1]): 0 mm | Toxicity zone (Poliovirus 1 [3]): 0 mm | Antiviral effect [9]: Not toxic

Nc1ccc(N/C(S)=N/c2ccccc2)cc1
Inhibition zone (Poliovirus 1 [1]): 0 mm | Antiviral effect (Homo sapiens [13]): Not toxic | Toxicity zone (Poliovirus 1 [3]): 0 mm | Antiviral effect (Homo sapiens [14]): Not toxic | Antiviral effect (Homo sapiens [15]): Not toxic

CC(=O)Nc1cccc(O)c1 [METACETAMOL]
Inhibition zone (Poliovirus 1 [1]): 0 mm | Toxicity zone (Poliovirus 1 [3]): 0 mm | Antiviral effect [8]: Not toxic

O=C(Nc1ccccc1)Nc1cccc(O)c1
Inhibition zone (Poliovirus 1 [1]): 13.3 mm | Toxicity zone [2]: 6.5 mm | Antiviral effect (Homo sapiens [16]): Not toxic | Toxicity zone (Poliovirus 1 [3]): 7.3 mm | Toxicity zone [4]: 6.5 mm | inhibition at 200 µM (cells [5]): 96.3% | Antiviral effect (Homo sapiens [17]): Not toxic | inhibition at 100 µM (cells [18]): 66.3% | Antiviral effect (Homo sapiens [19]): Not toxic

Oc1ccc(/N=C(\S)Nc2ccc(O)cc2)cc1
Inhibition zone (Poliovirus 1 [1]): 0 mm | Toxicity zone (Poliovirus 1 [3]): 0 mm | Antiviral effect (Homo sapiens [20]): Not toxic

Oc1cccc(/N=C(\S)Nc2cccc(O)c2)c1
Inhibition zone (Poliovirus 1 [1]): 26.7 mm | Antiviral effect (Homo sapiens [21]): +/- | Toxicity zone [2]: 29 mm | Toxicity zone (Poliovirus 1 [3]): 11.4 mm | Toxicity zone [4]: 33.3 mm | Antiviral effect (Homo sapiens [11]): +/- | inhibition at 200 µM (cells [5]): 89% | inhibition at 100 µM (cells [18]): 73.5%

Nc1ccccc1/N=C(/S)Nc1ccccc1
Inhibition zone (Poliovirus 1 [1]): 28 mm | Toxicity zone [2]: 37 mm | Antiviral effect (Homo sapiens [16]): Not toxic | Toxicity zone (Poliovirus 1 [3]): 9 mm | Toxicity zone [4]: 41 mm | inhibition at 200 µM (cells [5]): 98.7% | Antiviral effect (Homo sapiens [17]): Not toxic

Nc1ccccc1NC(=O)Nc1ccccc1
Inhibition zone (Poliovirus 1 [1]): 0 mm | Toxicity zone (Poliovirus 1 [3]): 0 mm | Antiviral effect [9]: Not toxic

O=C(O)c1cccc(N/C(S)=N/c2ccccc2)c1
Antiviral effect [6]: Not toxic | Antiviral effect [8]: Not toxic | Antiviral effect (Homo sapiens [10]): Not toxic

O=C(Nc1ccccc1)Nc1ccc(O)cc1
Inhibition zone (Poliovirus 1 [1]): 0 mm | Toxicity zone (Poliovirus 1 [3]): 0 mm | Antiviral effect [9]: Not toxic

Oc1ccc(N/C(S)=N/c2ccccc2)cc1
Antiviral effect [6]: Not toxic | Antiviral effect (Homo sapiens [19]): +/-

Nc1ccc(NC(=O)Nc2ccccc2)cc1
Inhibition zone (Poliovirus 1 [1]): 0 mm | Toxicity zone (Poliovirus 1 [3]): 0 mm | Antiviral effect [9]: Not toxic

O=C(Nc1ccccc1)Nc1ccccc1O
Inhibition zone (Poliovirus 1 [1]): 36.2 mm | Toxicity zone (Poliovirus 1 [3]): 32 mm | Antiviral effect [8]: Not toxic

Nc1ccc(/N=C(\S)Nc2ccc(N)cc2)cc1
Inhibition zone (Poliovirus 1 [1]): 0 mm | Toxicity zone (Poliovirus 1 [3]): 0 mm | Antiviral effect [9]: Not toxic

O=C(O)c1ccc(N/C(S)=N/c2ccccc2)cc1
Antiviral effect [6]: Not toxic | Antiviral effect [8]: Not toxic | Antiviral effect (Homo sapiens [10]): Not toxic

Oc1cccc(N/C(S)=N/c2ccccc2)c1
inhibition at 100 µM (cells [22]): 99.4% | Inhibition zone (Poliovirus 1 [1]): 33 mm | Toxicity zone (Poliovirus 1 [3]): 15.8 mm | inhibition at 200 µM (cells [5]): 99.9%

O=C(O)c1ccc(N/C(S)=N/c2ccccc2)cc1O
Inhibition zone (Poliovirus 1 [1]): 36.1 mm | Toxicity zone (Poliovirus 1 [3]): 17.9 mm | inhibition at 200 µM (cells [5]): 99.9%
